# Reference: ChEMBL document CHEMBL1833953, “Design, synthesis, and evaluation of a novel dual FMS-like tyrosine kinase 3/stem cell factor receptor (FLT3/c-KIT) inhibitor for the treatment of acute myelogenous leukemia” (J Med Chem, 2011)
# Legend:
# [1] = Half life in iv dosed rat; assay type: ADME, organism-based; conditions: in vivo
# [2] = Clearance in iv dosed rat; assay type: ADME, organism-based; conditions: in vivo
# MV4-11 = assay: Cytotoxicity against human MV411 cells
# [3] = target: T1, Receptor-type tyrosine-protein kinase FLT3 (Homo sapiens, UniProt P36888); assay: Displacement of [33P]ATP from human recombinant FLT3 domain after 20 mins by scintillation counting
# T1 sequence (P36888 whole entry): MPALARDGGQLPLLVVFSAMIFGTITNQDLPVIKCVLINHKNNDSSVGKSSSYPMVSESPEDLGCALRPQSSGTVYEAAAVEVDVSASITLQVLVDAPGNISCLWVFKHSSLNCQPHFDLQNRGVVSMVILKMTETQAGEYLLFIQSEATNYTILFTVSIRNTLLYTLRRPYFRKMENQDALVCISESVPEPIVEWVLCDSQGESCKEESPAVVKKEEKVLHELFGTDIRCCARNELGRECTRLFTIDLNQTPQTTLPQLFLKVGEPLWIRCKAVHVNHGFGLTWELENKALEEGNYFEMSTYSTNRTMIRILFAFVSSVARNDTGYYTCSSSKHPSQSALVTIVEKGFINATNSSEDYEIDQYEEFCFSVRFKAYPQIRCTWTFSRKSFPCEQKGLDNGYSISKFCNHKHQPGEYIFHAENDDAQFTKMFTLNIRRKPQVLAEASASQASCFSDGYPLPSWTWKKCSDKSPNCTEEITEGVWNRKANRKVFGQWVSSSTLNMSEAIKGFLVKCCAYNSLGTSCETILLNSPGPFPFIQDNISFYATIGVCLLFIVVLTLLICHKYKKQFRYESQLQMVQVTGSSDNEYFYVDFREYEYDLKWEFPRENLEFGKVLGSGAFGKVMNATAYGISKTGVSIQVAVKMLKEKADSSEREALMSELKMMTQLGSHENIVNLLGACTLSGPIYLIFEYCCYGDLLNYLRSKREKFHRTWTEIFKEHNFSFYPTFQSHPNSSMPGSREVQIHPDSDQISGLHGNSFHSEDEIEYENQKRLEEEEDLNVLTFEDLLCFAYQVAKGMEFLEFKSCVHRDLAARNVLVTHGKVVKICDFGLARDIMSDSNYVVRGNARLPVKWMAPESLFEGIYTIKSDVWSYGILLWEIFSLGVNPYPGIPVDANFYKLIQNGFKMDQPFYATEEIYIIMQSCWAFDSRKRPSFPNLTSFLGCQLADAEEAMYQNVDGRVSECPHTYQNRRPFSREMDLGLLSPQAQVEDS
# [4] = target: Mast/stem cell growth factor receptor Kit (Homo sapiens, UniProt P10721); assay: Displacement of [33P]ATP from human recombinant c-KIT domain after 20 mins by scintillation counting
# Chain of Mast/stem cell growth factor receptor Kit (P10721 whole entry, the tested form may be a part): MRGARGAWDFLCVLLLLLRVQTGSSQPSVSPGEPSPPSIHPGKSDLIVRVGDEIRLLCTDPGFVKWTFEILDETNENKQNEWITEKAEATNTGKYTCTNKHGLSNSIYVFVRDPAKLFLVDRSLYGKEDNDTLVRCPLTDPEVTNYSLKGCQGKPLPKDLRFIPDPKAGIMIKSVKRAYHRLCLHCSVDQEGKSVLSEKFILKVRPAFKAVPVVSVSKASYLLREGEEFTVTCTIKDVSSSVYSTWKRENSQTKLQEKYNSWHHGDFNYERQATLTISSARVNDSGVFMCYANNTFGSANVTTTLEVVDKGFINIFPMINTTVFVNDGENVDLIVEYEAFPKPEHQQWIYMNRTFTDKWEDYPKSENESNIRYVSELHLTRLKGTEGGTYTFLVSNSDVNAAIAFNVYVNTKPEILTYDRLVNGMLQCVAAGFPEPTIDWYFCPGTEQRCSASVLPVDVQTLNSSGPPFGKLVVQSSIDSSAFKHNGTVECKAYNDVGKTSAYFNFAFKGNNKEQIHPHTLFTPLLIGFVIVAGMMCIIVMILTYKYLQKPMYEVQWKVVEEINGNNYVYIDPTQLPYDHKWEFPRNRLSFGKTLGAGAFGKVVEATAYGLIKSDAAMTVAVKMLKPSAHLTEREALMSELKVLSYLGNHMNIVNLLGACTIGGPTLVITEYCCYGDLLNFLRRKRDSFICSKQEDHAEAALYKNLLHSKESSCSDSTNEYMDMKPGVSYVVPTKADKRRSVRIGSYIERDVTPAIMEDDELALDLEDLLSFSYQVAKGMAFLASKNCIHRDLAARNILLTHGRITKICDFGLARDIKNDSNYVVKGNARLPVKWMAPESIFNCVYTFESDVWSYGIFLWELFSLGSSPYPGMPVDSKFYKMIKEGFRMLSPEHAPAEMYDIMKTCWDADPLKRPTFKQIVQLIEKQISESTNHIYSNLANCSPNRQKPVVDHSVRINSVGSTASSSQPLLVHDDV
# How it was run: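 Radiometric kinase assay run in 100 mM HEPES pH 7.5 with 10 mM MgCl2, 25 mM NaCl, 0.01% BSA, 1 mM DTT and 0.5 mg/mL polyE4Y. Enzyme was 5 nM c-KIT with 700 μM 33P-ATP; inhibitor was added from DMSO. The reaction was started with ATP/substrate, run 20 min, stopped with 20% TCA/4 mM ATP, filtered, washed with 5% TCA and counted by scintillation.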
# [5] = target: T2, Interleukin-1 receptor-associated kinase 4 (Homo sapiens, UniProt Q9NWZ3); assay: Inhibition of IRAK4 by spectrophotometry
# T2 sequence (Q9NWZ3 whole entry): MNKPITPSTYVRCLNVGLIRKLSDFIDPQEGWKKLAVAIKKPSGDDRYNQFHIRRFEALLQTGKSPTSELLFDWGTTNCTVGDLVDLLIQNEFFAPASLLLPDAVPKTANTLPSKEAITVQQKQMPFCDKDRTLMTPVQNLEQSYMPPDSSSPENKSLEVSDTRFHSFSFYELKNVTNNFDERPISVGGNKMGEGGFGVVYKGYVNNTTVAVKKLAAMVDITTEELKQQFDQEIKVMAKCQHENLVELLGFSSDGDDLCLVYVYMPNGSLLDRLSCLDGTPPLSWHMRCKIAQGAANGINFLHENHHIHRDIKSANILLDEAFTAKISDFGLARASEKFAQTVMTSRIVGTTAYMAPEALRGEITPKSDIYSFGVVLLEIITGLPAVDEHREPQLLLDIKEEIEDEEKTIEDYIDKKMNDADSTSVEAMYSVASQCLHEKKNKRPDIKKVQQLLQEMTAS
# Aurora kinase A = target: T3, Aurora kinase A (Homo sapiens, UniProt O14965); assay: Inhibition of Aurora A by spectrophotometry
# T3 sequence (O14965 whole entry): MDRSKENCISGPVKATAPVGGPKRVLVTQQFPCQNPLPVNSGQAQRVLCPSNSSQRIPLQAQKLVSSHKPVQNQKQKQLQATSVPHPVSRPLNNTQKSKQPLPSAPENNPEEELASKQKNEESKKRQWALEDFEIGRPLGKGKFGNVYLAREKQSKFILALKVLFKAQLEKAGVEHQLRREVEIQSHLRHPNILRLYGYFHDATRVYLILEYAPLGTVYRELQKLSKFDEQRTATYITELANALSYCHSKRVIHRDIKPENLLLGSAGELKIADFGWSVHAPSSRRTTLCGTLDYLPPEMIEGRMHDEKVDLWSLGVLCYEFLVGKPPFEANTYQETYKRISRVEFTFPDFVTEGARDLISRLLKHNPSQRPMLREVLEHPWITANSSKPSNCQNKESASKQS
# [6] = target: Tyrosine-protein kinase JAK2 (Homo sapiens, UniProt O60674); assay: Inhibition of JAK2 by spectrophotometry
# Chain of Tyrosine-protein kinase JAK2 (O60674 whole entry): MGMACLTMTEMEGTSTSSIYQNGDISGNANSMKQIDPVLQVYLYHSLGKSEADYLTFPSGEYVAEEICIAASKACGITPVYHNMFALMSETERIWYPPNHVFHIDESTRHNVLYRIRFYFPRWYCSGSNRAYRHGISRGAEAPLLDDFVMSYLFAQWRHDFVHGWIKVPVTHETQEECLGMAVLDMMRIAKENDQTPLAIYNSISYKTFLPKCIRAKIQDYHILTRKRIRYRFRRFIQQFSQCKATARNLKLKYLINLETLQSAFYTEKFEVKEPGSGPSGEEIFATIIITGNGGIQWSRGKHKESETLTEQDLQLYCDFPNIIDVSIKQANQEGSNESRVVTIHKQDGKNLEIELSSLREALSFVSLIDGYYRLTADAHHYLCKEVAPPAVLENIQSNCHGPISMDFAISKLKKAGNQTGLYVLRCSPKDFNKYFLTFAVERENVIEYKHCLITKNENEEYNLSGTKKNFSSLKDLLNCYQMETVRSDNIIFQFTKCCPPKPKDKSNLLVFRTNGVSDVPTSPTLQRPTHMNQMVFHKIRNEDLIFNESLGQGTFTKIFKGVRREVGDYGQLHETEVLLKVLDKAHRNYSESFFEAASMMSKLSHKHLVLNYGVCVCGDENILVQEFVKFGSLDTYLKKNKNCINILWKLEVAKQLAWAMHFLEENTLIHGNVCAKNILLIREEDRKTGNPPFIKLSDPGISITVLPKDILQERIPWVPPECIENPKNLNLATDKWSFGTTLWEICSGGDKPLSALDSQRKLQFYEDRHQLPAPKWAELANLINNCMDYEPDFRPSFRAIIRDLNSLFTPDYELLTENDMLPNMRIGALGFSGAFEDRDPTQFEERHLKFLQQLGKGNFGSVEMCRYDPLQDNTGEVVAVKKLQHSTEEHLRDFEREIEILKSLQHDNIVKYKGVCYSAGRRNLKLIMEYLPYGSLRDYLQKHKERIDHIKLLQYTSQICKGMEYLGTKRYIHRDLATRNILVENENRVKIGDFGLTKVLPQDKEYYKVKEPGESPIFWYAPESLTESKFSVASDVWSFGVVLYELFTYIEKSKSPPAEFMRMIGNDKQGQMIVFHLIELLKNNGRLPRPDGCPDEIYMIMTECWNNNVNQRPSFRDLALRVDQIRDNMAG
Compound,half-life [1],clearance [2],Ki [3],Ki [4],Ki [5],Ki (Aurora kinase A),Ki [6],IC50 (MV4-11)
CN1CCC(c2cccc(Nc3nc(N)n(-c4ccccn4)n3)c2)CC1,2.48 h,174 mL/min/kg,< 1 nM,< 50 nM,–,–,–,< 1 nM
COc1cc(N2CCOCC2)ccc1Nc1nc(N)n(-c2ccc(C#N)cn2)n1,–,–,22 nM,205 nM,340 nM,2600 nM,> 4000 nM,–

# Continued, in another order:
half-life [1],clearance [2],Ki [3],Ki [4],Ki [5],Ki (Aurora kinase A),Ki [6],Compound,IC50 (MV4-11)
2.45 h,77.1 mL/min/kg,–,–,–,–,–,CN1CCC(c2ccc(Nc3nc(N)n(-c4ccccn4)n3)cc2)CC1,0.3 nM
1.6 h,77 mL/min/kg,5 nM,–,–,–,–,Nc1nc(Nc2ccc([C@H]3CC[C@@H](N4CCOCC4)CC3)cc2)nn1-c1ccccn1,1 nM
2.22 h,4.4 mL/min/kg,–,21 nM,–,–,–,Nc1nc(Nc2ccc(C(=O)N3CCOCC3)cc2)nn1-c1ccccn1,2 nM
